Screens: PubChem, Broad Institute
An excerpt weighted towards active compounds, which were near 2.1% of everything screened.
AF4-AF9 inh – inhibitors of AF4 peptide binding to AF9, primary screen, biochemical, AlphaScreen, biotin-AF4 peptide, FLAG-AF9, single point | inhibition, % at 10 µM | hit rate 0.47% among 350,000 | AID 651704, 2012;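 active = every replicate reaching a set inhibition limit, whatever the replicate mean, cut at about 25% in these data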;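 also: 0% = plate neutral control median and 100% = total signal loss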
Target sequence (P42568 whole entry, looked up): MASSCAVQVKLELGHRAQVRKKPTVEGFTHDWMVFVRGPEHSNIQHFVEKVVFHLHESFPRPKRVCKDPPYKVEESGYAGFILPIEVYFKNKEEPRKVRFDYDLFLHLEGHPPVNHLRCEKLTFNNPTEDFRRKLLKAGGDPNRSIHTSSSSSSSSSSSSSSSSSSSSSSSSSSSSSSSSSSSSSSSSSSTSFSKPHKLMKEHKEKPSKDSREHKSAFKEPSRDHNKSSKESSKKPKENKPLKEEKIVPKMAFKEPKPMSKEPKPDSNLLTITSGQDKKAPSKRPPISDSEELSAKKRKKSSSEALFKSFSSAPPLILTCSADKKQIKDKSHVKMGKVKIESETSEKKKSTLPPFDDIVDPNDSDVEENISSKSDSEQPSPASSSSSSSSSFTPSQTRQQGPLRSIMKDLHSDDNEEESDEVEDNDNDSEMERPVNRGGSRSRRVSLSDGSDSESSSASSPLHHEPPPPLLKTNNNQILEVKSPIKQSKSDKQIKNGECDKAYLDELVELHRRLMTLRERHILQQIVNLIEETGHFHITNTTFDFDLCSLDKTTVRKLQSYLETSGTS
PAX8 inh HTS – inhibitors of PAX8-driven TPO luciferase reporter, primary screen, RMG-I cells, single concentration; SteadyGlo, 24 h; inhibition, % at 12.6 µM; hit rate 1.2% among 360,000; AID 652154, 2013;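 active = mean replicate inhibition at least 60% with every replicate also reaching 60%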;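 also: luciferase light reporting Pax8 driven TPO promoter activity; plate controls were median of neutral control wells for no effect and mitoxantrone controls for full effect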
XiGFP reactiv – activators of inactive X chromosome reactivation, primary screen, imaging, XiGFP fibroblasts, GFP high-content imaging, set 2; hit rate 0.055% among 360,000; activation, % at 7.58 µM; XiGFP mouse fibroblasts, % GFP-positive cells imaging, 3 d; cells co-treated with 5-aza-dC sensitizer; scaled so ellipticine positive control = 100%;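 active = mean normalized replicate activation at least 10% and every replicate at or above 10%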;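 also: 0% = median of on-plate neutral control wells and 100% = ellipticine 6 µM median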
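material = 68-5-11 XiGFP fibroblast line | medium = DMEM plus 5-aza-dC sensitizer | schedule = 3 days compound exposure | benchmarks = positive control ellipticine, 6 µM final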
EWS-Fli block – EWS/Fli-driven NR0B1 reporter inhibitors, primary screen, A673 cells, NR0B1 luciferase, luminescence, MLPCN library. AID 651661, 2012. inhibition, % at 12.6 µM. viability-normalised. hit rate 0.67% among 350,000;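 active = mean inhibition of at least 50% after viability correction, with every replicate also passing that limit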;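 also: firefly luciferase signal divided by Alamar Blue viability fluorescence both relative to DMSO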
GSIS activator – GLuc luminescence reporter in INS-1E cells, primary screen for activators of glucose-dependent secretion of insulin; AID 743287, 2014; INS-1E GLuc reporter insulin secretion, 2-3 h; hit rate 0.61% among 370,000; activation, % at 16.6 µM;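 active = lowest replicate activation of at least 40%, so every replicate reaches that level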;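 also: 0% = median of neutral control wells and 100% = median of IBMX positive control wells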
PGC1a acetyl inh – inhibitors of PGC1a acetylation signal, primary screen, cell-based, U2OS, AlphaScreen, inhibitor mode | AlphaScreen anti-acetyl-lysine; with virally co-expressed GCN5 acetyltransferase | inhibition, % at 15.6 µM | hit rate 0.17% among 350,000;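 active = every replicate shows inhibition of at least 40%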;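 also: 0% = neutral control wells and 100% = positive control wells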
Starred values were filed as active, the others as inactive; u = inconclusive; x = not tested or not shown.

SMILES	AF4-AF9 inh	PAX8 inh HTS	XiGFP reactiv	EWS-Fli block	GSIS activator	PGC1a acetyl inh
COC(=O)[C@@H]1[C@@H](CO)[C@@H]2Cn3c(ccc(-c4ccccc4)c3=O)[C@@H]2N1Cc1ccccc1F	u	18.6	0.0	-6.1	-2.7	x
C/C=C/c1ccc([C@H]2[C@@H](CNCC)N(c3nc(C)c(C)s3)[C@H]2CO)cc1	7.2	2.2	0.2	21.0	-8.9	-12.4
COc1ccc(C#Cc2cnc3c(c2)C(=O)N([C@@H](C)CO)C[C@@H](C)[C@@H](CN(C)C(C)=O)O3)cc1	-1.2	7.4	0.8	-15.6	1.0	12.0
C[C@@H]1CCCCO[C@@H](CN(C)C(=O)Nc2ccc(F)cc2)[C@H](C)CN([C@@H](C)CO)C(=O)c2cc(NS(=O)(=O)c3cccs3)ccc2O1	-2.9	15.9	0.2	2.9	-6.3	-3.9
CC(C)CC#Cc1ccc([C@@H]2[C@@H](CO)N3C(=O)CN(C(=O)NC4CCCC4)C[C@H]23)cc1	2.2	x	0.2	-3.8	-1.4	13.8
C[C@@H]1CN([C@H](C)CO)S(=O)(=O)c2ccc(C#Cc3ccc(F)cc3)cc2O[C@@H]1CN(C)C(=O)NC1CCCCC1	0.9	58.3	-0.3	11.4	-7.5	0.3
Cc1ccccc1C(=O)Nc1nnc(-c2ccc(C(C)(C)C)cc2)s1	x	-63.3	0.4	x	137.0*	10.3
C[C@@H]1CN([C@@H](C)CO)C(=O)Cc2cc(NS(=O)(=O)c3ccccc3)ccc2O[C@H]1CN(C)Cc1ccc(C(F)(F)F)cc1	-4.1	92.2*	0.0	x	-24.0	-1.8
CN(C)c1ccc(/C=C(\NC(=O)c2ccccc2)C(=O)NCCCN2CCOCC2)cc1	-2.5	8.1	-0.1	0.7	-0.2	-3.1
COc1cccc2sc(N(CCCN(C)C)C(=O)c3ccc(S(=O)(=O)N4CCc5ccccc5C4)cc3)nc12	28.7*	18.6	0.3	x	-44.3	x
C[C@H]1CN([C@@H](C)CO)C(=O)Cc2cc(NC(=O)Nc3ccc(C(F)(F)F)cc3)ccc2O[C@H]1CN(C)S(=O)(=O)c1cn(C)cn1	4.0	37.7	-0.7	54.1*	-15.0	-4.8
O=C(C[C@H]1CC[C@H]2[C@@H](COC[C@H](O)CN2C(=O)Nc2cccc(F)c2)O1)NCc1ccccc1Cl	-3.3	x	0.1	x	-15.5	-11.0
COc1cc2c(cc1NC(=O)c1cccc([N+](=O)[O-])c1)oc1ccccc12	x	x	x	x	x	-10.9
OC[C@@H]1CN(Cc2ccc(-c3ccccc3)cc2)C[C@H](n2cnc3c(NCc4ccc(F)cc4)ncnc32)O1	-0.7	84.3*	0.1	26.0	6.2	x
O=C(C[C@H]1CC[C@@H]2[C@H](COC[C@H](O)CN2C(=O)Nc2ccc(Cl)c(Cl)c2)O1)NC1CCC1	1.4	2.1	0.3	-7.5	-16.9	4.3
COc1cccc(NC(=O)c2ccccc2-c2ccccc2C(=O)O)c1	-0.4	12.7	0.5	17.5	16.3	81.3*
C[C@@H]1CN([C@H](C)CO)C(=O)Cc2cc(NC(=O)NC3CCCCC3)ccc2O[C@@H]1CN(C)Cc1ccccc1	-3.2	-15.5	5.3	3.4	-15.3	x
COc1ccc(C2c3cc4c(cc3OC(N3CCOCC3)C2C)OCO4)c(OC)c1 (centres undefined)	18.2	37.0	0.2	60.3*	-25.2	x
Cn1nnnc1Sc1ncnc2scc(-c3ccc(Br)cc3)c12	2.4	99.5*	0.0	43.4	21.7	22.2
COc1cccc(-c2nc(-c3ccccc3)no2)c1	x	-112.7	x	x	x	0.2
N#C[C@@H]1[C@H](c2ccc(C#CC3CCCC3)cc2)[C@H](CO)N1C(=O)Nc1ccc(F)cc1	0.6	85.5*	0.2	-0.6	-37.8	-17.9
CNC(=O)C[C@H]1CC[C@H]2[C@H](COc3ccc(NC(=O)c4ccc(F)cc4)cc3C(=O)N2C)O1	-2.0	-9.6	0.1	2.9	2.7	2.7
CCOC(=O)CCc1ccc(NC(=O)/C=C/c2ccc([N+](=O)[O-])o2)cc1	-1.7	40.3	5.5	50.9*	-39.6	x
C[C@@H]1CN(C)C(=O)c2cc(N(C)C)ccc2O[C@H]1CN(C)S(C)(=O)=O	x	x	0.1	x	29.0	x
O=C(N[C@H]1CC[C@@H](CC(=O)N2CCCCC2)O[C@@H]1CO)c1cccc(F)c1	-1.7	-3.0	-0.1	3.4	9.7	-6.4
SMILES	AF4-AF9 inh	PAX8 inh HTS	XiGFP reactiv	EWS-Fli block	GSIS activator	PGC1a acetyl inh
CCOC(=O)C(C)Oc1cccc2c(=O)n(CC(=O)Nc3cccc(OC)c3)ccc12 (centres undefined)	-9.2	7.9	0.2	40.3	-25.0	x
O=C(Nc1ccccc1F)Nc1ccccc1N1CCCCC1	-0.8	-13.6	0.0	10.4	6.8	x
CC(C)(C)c1cc(CCC(=O)NCCc2ccccn2)cc(C(C)(C)C)c1O	-4.2	3.2	0.0	4.2	-38.3	-10.1
C[C@@H]1CCCCO[C@H](CN(C)Cc2ccc(Cl)c(Cl)c2)[C@@H](C)CN([C@@H](C)CO)C(=O)c2cc(NC(=O)Nc3ccc(C(F)(F)F)cc3)ccc2O1	-2.3	94.7*	0.0	-0.1	13.2	-12.2
C[C@H](CO)N1C[C@H](C)[C@@H](CN(C)Cc2ccc(C(F)(F)F)cc2)OCCCC[C@H](C)Oc2ccc(NS(=O)(=O)c3cccs3)cc2C1=O	0.1	70.8*	-0.4	13.7	-13.4	-12.6
COc1ccc(N/N=C(/C(N)=O)C2=NC(C)(C)Cc3ccccc32)cc1	36.7*	37.2	-0.7	9.6	-7.0	x
Cc1ccc(Sc2ccc(CN3CCCC3)cc2[N+](=O)[O-])cc1	31.0*	-3.0	0.1	1.1	2.9	x
Cc1ccc(S(=O)(=O)N(C)C[C@@H]2Oc3ccc(NC(=O)Nc4ccc(F)cc4)cc3CC(=O)N([C@H](C)CO)C[C@@H]2C)cc1	1.1	45.9	0.4	62.6*	-19.7	10.9
CN1CCC(=O)N([C@H](CN=[N+]=[N-])Cc2ccccc2)CC1	42.9*	-2.0	0.0	-2.5	-8.2	9.1
CN1CCN(c2ccc(NC(=O)c3ccc([N+](=O)[O-])o3)cc2Cl)CC1	-2.7	82.2*	0.9	29.7	-9.5	x
C[C@@H]1CN([C@@H](C)CO)C(=O)c2cc(NC(=O)CCCCCC(=O)Nc3ccccc3N)ccc2O[C@H]1CN(C)S(C)(=O)=O	-0.8	3.8	0.0	-13.3	21.2	-1.4
CCCCn1c2ccccc2c2nnc(SCC(=O)NC3=NN=C(c4ccccc4)CS3)nc21	-1.6	77.2*	0.0	17.6	-0.4	x
